Assay results from paper PMC10061536 (ACS Omega, 2023).
Values after ≈ are worked out from the molar mass of the structure shown.

Experiments:
[1] = target: Bovine serum albumin (BSA)-glucose model (Bos taurus, UniProt P02769); experiment: In vitro anti-glycation assay, BSA-glucose model; assay type: biochemical; settings: for inhibition at 100 ppm / inhibition at 200 ppm / inhibition at 400 ppm / inhibition at 600 ppm / inhibition at 800 ppm / inhibition at 1000 ppm: read-out: % age antiglycation inhibition
Chain of Bovine serum albumin (BSA)-glucose model (P02769 25-607): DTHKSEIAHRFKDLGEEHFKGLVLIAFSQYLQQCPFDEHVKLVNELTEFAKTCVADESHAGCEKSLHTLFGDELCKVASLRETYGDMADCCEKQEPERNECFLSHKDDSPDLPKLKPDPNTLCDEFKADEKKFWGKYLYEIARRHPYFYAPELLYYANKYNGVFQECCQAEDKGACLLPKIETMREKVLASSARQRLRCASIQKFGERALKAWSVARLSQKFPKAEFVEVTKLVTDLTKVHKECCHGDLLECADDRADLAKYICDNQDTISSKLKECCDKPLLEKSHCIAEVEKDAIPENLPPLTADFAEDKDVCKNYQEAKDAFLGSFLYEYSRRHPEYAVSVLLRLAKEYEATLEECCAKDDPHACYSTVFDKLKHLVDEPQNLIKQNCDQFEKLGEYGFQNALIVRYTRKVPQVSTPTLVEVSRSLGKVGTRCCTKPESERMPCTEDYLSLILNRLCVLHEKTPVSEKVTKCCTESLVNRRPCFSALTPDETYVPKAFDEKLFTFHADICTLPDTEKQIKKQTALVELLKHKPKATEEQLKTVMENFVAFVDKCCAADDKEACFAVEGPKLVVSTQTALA
Procedure, shortened: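 Glycation is read by measuring the fluorescence of glycated products on a spectrofluorometer.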

α-amylase = experiment: α-Amylase inhibition assay; assay type: biochemical; settings: for IC50: read-out: IC50 ± SEM, α-amylase inhibition
[2] = DPPH radical scavenging assay; settings: for IC50: read-out: IC50 (mM ± SEM), DPPH scavenged by 50%; for percentage antioxidant potential: at tested concentrations, IC50 not calculated
Procedure, shortened: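 Radical scavenging of DPPH by the test compound, with ascorbic acid as the reference.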

glycation [3] = settings: cited from earlier work
glycation [4] = settings: read-out: IC50, antiglycation; cited from earlier work

Row | Structure (SMILES) | inhibition at 100 ppm [1] [%] | inhibition at 200 ppm [1] [%] | inhibition at 400 ppm [1] [%] | inhibition at 600 ppm [1] [%] | inhibition at 800 ppm [1] [%] | inhibition at 1000 ppm [1] [%] | % age α-amylase inhibition (α-amylase; 1 μM) [%] | % age α-amylase inhibition (α-amylase; 5 μM) [%] | % age α-amylase inhibition (α-amylase; 10 μM) [%] | IC50 (α-amylase) [µM] | % age antioxidant potential ([2]; 3 mM) [%] | % age antioxidant potential ([2]; 6 mM) [%] | % age antioxidant potential ([2]; 9 mM) [%] | % age antioxidant potential ([2]; 12 mM) [%] | % age antioxidant potential ([2]; 15 mM) [%] | IC50 [2] [mM] | also measured
1 | CCOc1ccccc1C=NNc1nc(-c2ccc(F)cc2)cs1 [3j, 2-(2-(2-Ethoxybenzylidene)hydrazinyl)-4-(4-fluorophenyl)thiazole] | 52.3 | 61.5 | 66.5 | 70.3 | 76.2 | 79.2 | 29.58 | 42.23 | 54.03 | 8.07 ± 0.12 | 18.18 | 45.90 | 62.07 | 75.45 | 78.51 | 8.33 ± 0.08 | –
2 | Fc1ccc(-c2csc(NN=Cc3ccccc3C(F)(F)F)n2)cc1 [3k, 4-(4-Fluorophenyl)-2-(2-(2-(trifluoromethyl)benzylidene)hydrazinyl)thiazole] | 87.4 | 87.9 | 88.8 | 89.2 | 90 | 91.6 | 47.84 | 57.72 | 70.90 | 6.03 ± 0.04 | 0.00 | 14.08 | 21.05 | 30.92 | 48.28 | – | percentage antioxidant potential [2]: less than 50%
3 | COc1c(F)cccc1C=NNc1nc(-c2ccc(F)cc2)cs1 [3l, 2-(2-(3-Fluoro-2-methoxybenzylidene)hydrazinyl)-4-(4-fluorophenyl)thiazole] | 79.9 | 81.8 | 83 | 84.6 | 86.2 | 87.1 | 37.06 | 49.08 | 61.72 | 7 ± 0.13 | 0.00 | 15.62 | 32.06 | 46.14 | 65.18 | 12.94 ± 0.01 | –
4 | Fc1ccc(-c2csc(NN=Cc3ccc[nH]3)n2)cc1 [3m, 2-(2-((1H-Pyrrol-2-yl)methylene)hydrazinyl)-4-(4-fluorophenyl)thiazole] | 76.8 | 78.8 | 82.5 | 84 | 86.1 | 88.8 | 42.76 | 52.79 | 63.94 | 6.66 ± 0.13 | 0.00 | 0.00 | 0.00 | 15.13 | 31.05 | – | percentage antioxidant potential [2]: less than 50%
5 | Fc1ccc(-c2csc(NN=Cc3cccs3)n2)cc1 [3n, 4-(4-Fluorophenyl)-2-(2-(thiophen-2-ylmethylene)hydrazinyl)thiazole] | 79.3 | 81 | 82.1 | 83 | 85.8 | 87.8 | 51.64 | 64.48 | 71.83 | 5.77 ± 0.05 | 0.00 | 12.72 | 30.39 | 45.47 | 59.36 | 13.86 ± 0.04 | –
6 | CSc1ccccc1C=NNc1nc(-c2ccc(F)cc2)cs1 [3o, 4-(4-Fluorophenyl)-2-(2-(2-(methylthio)benzylidene)hydrazinyl)thiazole] | 83.7 | 84.2 | 85.5 | 86.4 | 88.2 | 89.5 | 33.07 | 43.03 | 57.18 | 7.69 ± 0.18 | 0.00 | 7.68 | 18.22 | 30.15 | 53.73 | 18 ± 0.27 | –
7 | N=C(N)NN [amino guanidine, reference compound] | – | – | – | – | – | – | – | – | – | – | – | – | – | – | – | – | IC50, antiglycation (glycation [3]): 394 ± 1 µg/mL (≈ 5.32 mM); IC50 (glycation [4]): 25.5 ± 0.337 µM; % age antiglycation inhibition ([1]; 100 ppm): 85.190%; % age antiglycation inhibition ([1]; 200 ppm): 86.141%; % age antiglycation inhibition ([1]; 400 ppm): 87.143%; % age antiglycation inhibition ([1]; 600 ppm): 88.011%; % age antiglycation inhibition ([1]; 800 ppm): 88.866%; % age antiglycation inhibition ([1]; 1000 ppm): 89.657%
